Experiments:
[1] = Retention time of the compound in human liver microsomes at 20 uM by LC-MS/MS analysis; type: ADME, microsome
Procedure, shortened: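 Human liver microsomes (both genders; 1.0 mg/mL) in 100 mM PBS pH 7.4 with 3 mM MgCl2 and 10 mM NADPH, preincubated at 37 °C. Reaction started with compound at 20 μM final (from DMSO stock); propranolol 5 μM as control. Aliquots at 0 and 60 min quenched in ice-cold ACN. Analysed by LC/MS/MS on a C18 column, 5–75% B gradient over 30 min, ESI.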

[2] = Induction of microtubule depolymerization in rat A10 cells by indirect immunofluorescence method; type: cell-based
Procedure, shortened: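 A-10 cells, which arrest in interphase, used to score loss of interphase microtubules. EC50 values calculated per an earlier method, minimum of three independent experiments.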

[3] = tested on: HeLa; experiment: Resistance index, ratio of IC50 for human HeLa cells expressing wild type beta3 tubulin to IC50 for human HeLa cells; type: functional
Procedure, shortened: (§1)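 Antiproliferative IC50 by SRB assay (cellular protein) in each isogenic pair: SK-OV-3 parental versus Pgp-expressing, and parental HeLa versus wild-type βIII-tubulin-expressing HeLa. Rr is the IC50 ratio of the modified line to the parental line. At least three independent experiments, each in triplicate, mean ± SD.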

[4] = Antiproliferative activity against human SKOV3-MDR1-M6/6 cells by SRB assay; type: functional
[5] = species on record: Bos taurus; experiment: Inhibition of [3H]colchicine binding to bovine brain tubulin at 1 uM measured after 10 mins by scintillation counting method relative to control
Procedure, shortened: (§2)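 Reactions of 0.1 mL held 1.0 μM bovine brain tubulin, 5.0 μM [3H]colchicine, inhibitor at 1.0 or 5.0 μM, colchicine-binding stabilizing components and 5% DMSO, assembled on ice with tubulin added last. Incubated 10 min at 37 °C, stopped with ice water, filtered through DEAE-cellulose filters. Bound radiolabel counted by scintillation.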

[6] = tested on: SK-OV-3; experiment: Antiproliferative activity against human SKOV3 cells by SRB assay; type: functional, cell-based
[7] = Inhibition of bovine brain tubulin polymerization assessed as reduction in tubulin assembly pretreated for 15 mins followed by GTP addition by spectrophotometric method; design: species or system Bos taurus
Procedure, shortened: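 Placed on ice, then 0.4 mM GTP (final) added. Turbidity read at 350 nm after a jump from 0 °C to 30 °C.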

[8] = tested on: HeLa; experiment: Antiproliferative activity against human HeLa cells by SRB assay; type: functional, cell-based
[9] = tested on: HeLa; experiment: Antiproliferative activity against human HeLa cells expressing wild type beta3 tubulin by SRB assay; type: functional, cell-based
[10] = Resistance index, ratio of IC50 for human SKOV3-MDR1-M6/6 cells to IC50 for human SKOV3 cells; type: functional; procedure, shortened: as §1
[11] = tested on: MDA-MB-435 (human); experiment: Antiproliferative activity against human MDA-MB-435 cells by SRB assay
[12] = species on record: Bos taurus; experiment: Inhibition of [3H]colchicine binding to bovine brain tubulin at 5 uM measured after 10 mins by scintillation counting method relative to control; procedure, shortened: as §2

| SMILES | Retention_time [1] [min] | EC50 [2] [nM] | Ratio IC50 [3] | IC50 [4] [nM] | inhibition [5] [%] | IC50 [6] [nM] | IC50 [7] [nM] | IC50 [8] [nM] | IC50 [9] [nM] | Ratio IC50 [10] | IC50 [11] [nM] | inhibition [12] [%] |
| --- | --- | --- | --- | --- | --- | --- | --- | --- | --- | --- | --- | --- |
| Cc1nc2c(c(N(C)c3ccc(S(C)(=O)=O)cc3)n1)CCC2 | 9.6 | > 10000 | – | – | – | – | – | – | – | – | – | – |
| COc1ccc(N(C)c2nc(C)nc3c2CCC3)cc1C | – | 56 | 0.9 | 47.5 | 59 | 23.9 | 1100 | 22.8 | 20.6 | 2 | 18.4 | 83 |
| Cc1nc2c(c(N(C)c3ccc([S+](C)[O-])cc3)n1)CCC2 (configuration not stated) | 7.9 | 31 | 1.5 | 19.9 | 79 | 12.6 | 1100 | 6.8 | 10 | 1.6 | 7.9 | 93 |
| COc1ccc([C@@H](C)N(C)c2nc(C)nc3c2CCC3)cc1 | – | > 10000 | – | – | – | – | – | – | – | – | – | – |
| Cc1nc2c(c(N(C)c3ccc(N(C)C)cc3)n1)CCC2 | – | 40 | 0.9 | 22.6 | 65 | 13 | 1200 | 11.3 | 9.8 | 1.7 | 8.2 | 85 |
| COc1ccc(/C=C\c2cc(OC)c(OC)c(OC)c2)cc1O [COMBRETASTATIN A4] | – | 13 | – | 6.6 | – | – | – | – | – | – | 3.4 | – |
| Cc1nc2c(c(N(C)c3ccc4c(c3)CCO4)n1)CCC2 | – | 70 | 0.9 | 29.8 | 64 | 18.7 | 1200 | 16 | 15.1 | 1.6 | 12.1 | 85 |
| COc1ccc(N(C)c2nc(C)nc3c2CCC3)cc1 | – | 26 | – | 16.4 | 70 | – | 1600 | 12 | 9.6 | – | – | 92 |
| COc1ccc(CN(C)c2nc(C)nc3c2CCC3)cc1 | – | > 10000 | – | – | – | – | – | – | – | – | 450 | – |
| Cc1nc2c(c(N(C)c3ccc(N)cc3)n1)CCC2 | – | 5120 | – | – | – | – | – | – | – | – | 1220 | – |
| COc1ccc([C@H](C)N(C)c2nc(C)nc3c2CCC3)cc1 | – | > 10000 | – | – | – | – | – | – | – | – | – | – |
| CNc1ccc(N(C)c2nc(C)nc3c2CCC3)cc1 | – | 45 | 0.6 | 49.7 | – | 36.3 | – | 31 | – | 1.4 | 20 | – |
| Cc1nc2c(c(N(C)c3ccc(O)cc3)n1)CCC2 | – | 5560 | – | – | – | – | – | – | – | – | 405 | – |
